Experimental data published in PubChem BioAssay AID652260 (The Scripps Research Institute Molecular Screening Center, 2013).
In all, about 3,500 compounds went through this assay and about 1,000 (29%) were called active. Only a sample is shown. Unmarked numbers belong to inactive results.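 How the source made its calls: active means activation above its plate's cutoff, the mean activation of tested wells plus 3 SD (cut at about 7.9% in these data); inactive means the rest.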

Experiment: BRM-dependent MMTV reporter reactivation – cell-based, luminescence, triplicate, confirmation (AID 652260)
Conditions: MG213 cells, MMTV-luciferase with dexamethasone, overnight, at 9.1 µM, stronger effect = higher value, DMSO wells 0%, reference activator 100%, MG213 cells expressing E1A, Rb sequestered
Outline: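 material = MG213 cells (E1A-transduced) carrying MMTV-luciferase reporter | amount = 600 cells in each well | probe or stimulus = 0.1 µM dexamethasone stimulus | dosing = 9.1 µM single dose | timing = one-day dexamethasone pre-induction, 24 h compound exposure at 37 °C | detection = OneGlo luciferase luminescence after 15 min at room temperature | evaluation = normalized percent activation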

**Q.** Which activation does the source give for `Cn1cccc1/C=N/NC(=O)c1ccc(OC(F)(F)C(F)F)cc1` here?
**A.** The activation was 3.85%.

**Q.** Which activation does the source give for `COc1ccc(C(=O)NC2=NCCS2)c(OC)c1` here?
**A.** The activation was 10.5% (active).

**Q.** With `Cc1ccc(F)c(NC(=O)CCc2ccccc2)c1` as the compound, how does the activation read?
**A.** The activation was 5.33%.

**Q.** Which activation does the source give for `COc1cc(CN2CCC(C(N)=O)CC2)ccc1OCc1ccccc1` here?
**A.** The activation was 13% (active).

**Q.** Which activation does the source give for `Cc1ccnc(Nc2nc3ccccc3s2)n1` here?
**A.** The activation was 10% (active).

**Q.** With `CCCC(=O)N1c2ccc(-c3csc(N)n3)cc2CC1C` (stereo not drawn) as the compound, how does the activation read?
**A.** The activation was 8.32% (active).

**Q.** With `CCNC(=S)N1CCN(c2ncccn2)CC1` as the compound, how does the activation read?
**A.** The activation was -2.06%.

**Q.** For `c1ccc2cc3c(NCCN4CCOCC4)ccnc3cc2c1`, which activation is on record?
**A.** The activation was 34.6% (active).

**Q.** Which activation does the source give for `COc1cccc(-c2nc3cc(C)ccc3o2)c1` here?
**A.** The activation was 7.4%.

**Q.** With `CCCCNC(=O)C1CCC(CNS(=O)(=O)c2ccc(NC(C)=O)cc2)CC1` (stereo not drawn) as the compound, how does the activation read?
**A.** Its activation is -3.14%.

**Q.** With `O=C(c1cccs1)C1C(c2ccc(Br)cc2)NC(=S)NC1(O)C(F)(F)F` (stereo not drawn) as the compound, how does the activation read?
**A.** The activation was 5.35%.

**Q.** With `Cn1c(-c2ccc(F)cc2)cc2onc(-c3ccccc3Cl)c2c1=O` as the compound, how does the activation read?
**A.** Its activation is -3.34%.

**Q.** With `Cc1cc(=O)[nH]c(N/N=C/c2ccc3c(c2)OCCO3)n1` as the compound, how does the activation read?
**A.** The activation was 7.09%.

**Q.** Which activation does the source give for `C1=C(CCNc2ncnc3c2cnn3-c2ccccc2)CCCC1` here?
**A.** Its activation is 3.15%.

**Q.** For `COC(=O)c1sc(-c2ccc(C(C)(C)C)cc2)cc1NC(=O)/C=C/C(=O)O`, which activation is on record?
**A.** Its activation is -3.23%.

**Q.** Which activation does the source give for `Cc1ccc(NC(=O)c2cnc(SCC(=O)NCC3CCCO3)n(C)c2=O)cc1` (stereo not drawn) here?
**A.** The activation was 9.35% (active).

**Q.** For `CCOC(=O)c1sc2nc(CSc3ccccc3)[nH]c(=O)c2c1C`, which activation is on record?
**A.** Its activation is -0.16%.

**Q.** Which activation does the source give for `CCCCc1ccc(NC(=S)N2CCCC(CO)C2)cc1` (stereo not drawn) here?
**A.** The activation was 6.12%.

**Q.** Which activation does the source give for `O=C(NC1CCCC1)C(=O)c1c[nH]c2ccccc12` here?
**A.** Its activation is 4.82%.

**Q.** With `Cc1ccsc1C(=O)N/N=C/c1ccc([N+](=O)[O-])cc1` as the compound, how does the activation read?
**A.** Its activation is 6.1%.

**Q.** With `COc1c(O)cc2oc(-c3ccc(O)c(O)c3)cc(=O)c2c1O` as the compound, how does the activation read?
**A.** Its activation is 12.6% (active).

**Q.** Which activation does the source give for `Cc1ccc(-n2c(SCC(=O)N3CCC(C(=O)O)CC3)nc3ccccc3c2=O)cc1C` here?
**A.** The activation was 4.21%.

**Q.** Which activation does the source give for `COc1ccc(OCCCC(=O)NCCc2ccccc2)cc1` here?
**A.** Its activation is 1.28%.

**Q.** With `Cc1c(NC(=O)CSc2cccc3cccnc23)c(=O)n(-c2ccccc2)n1C` as the compound, how does the activation read?
**A.** The activation was -8.3%.

**Q.** For `COC(=O)c1ccc(/C=C2/C(=O)Oc3ccccc32)cc1`, which activation is on record?
**A.** Its activation is -2.13%.

**Q.** With `COc1ccc(-c2cc(-c3ccc(N)cc3)nc(N)c2C#N)cc1OC` as the compound, how does the activation read?
**A.** The activation was -1.93%.

**Q.** For `C=CC(=O)OCCOCCOCCOCCOC(=O)C=C`, which activation is on record?
**A.** The activation was 7.95% (active).

**Q.** With `CC(C)(C)C(=O)CSc1nc2ccccc2o1` as the compound, how does the activation read?
**A.** Its activation is 6.81%.

**Q.** With `O=C(N[C@H]1CC[C@H](CC(=O)N2CCCCC2)O[C@@H]1CO)c1cccc(F)c1` as the compound, how does the activation read?
**A.** The activation was 0.05%.

**Q.** For `COc1ccc(C(=O)N/N=c2\oc3ccccc3cc2C(N)=O)cc1`, which activation is on record?
**A.** The activation was 1.59%.

**Q.** With `COc1ccc(/C=N/NC(=O)c2cc(-c3cccc(C)c3)nc3ccccc23)cc1O` as the compound, how does the activation read?
**A.** Its activation is 1.04%.

**Q.** With `COC(=O)c1ccc(NCc2cc(O)ccc2O)cc1` as the compound, how does the activation read?
**A.** The activation was 1.42%.

**Q.** Which activation does the source give for `CCC1CCC/C1=N\NC(=O)c1ccc(Cl)cc1` (stereo not drawn) here?
**A.** The activation was 2.31%.

**Q.** For `CCCCCCOC(=O)NCC(O)c1ccccc1` (stereo not drawn), which activation is on record?
**A.** Its activation is 12.4% (active).

**Q.** Which activation does the source give for `CCCCn1nnnc1C(c1cc2ccccc2o1)N(C)Cc1ccc(Cl)c(Cl)c1` (stereo not drawn) here?
**A.** The activation was -4.28%.

**Q.** With `O=[N+]([O-])c1ccc2c(c1)Nc1nc3ccccc3nc1N2` as the compound, how does the activation read?
**A.** The activation was 24.9% (active).

**Q.** Which activation does the source give for `CC(=O)Nc1cc(-c2ccc(N3CCN(C)CC3)cc2)cn2c(-c3ccc(F)cc3)cnc12` here?
**A.** The activation was 17.5% (active).

**Q.** With `Cc1cc(C)nc(Nc2n[nH]c(-c3ccccc3N)n2)n1` as the compound, how does the activation read?
**A.** The activation was 5.41%.

**Q.** For `CC(C)(C)NC(=O)C(CCc1ccccc1)n1c(=O)c(-c2ccccc2)nc2ccccc21` (stereo not drawn), which activation is on record?
**A.** The activation was 8.75% (active).

**Q.** Which activation does the source give for `COc1ccccc1C1=Nc2cccc3cccc(c23)N1` here?
**A.** The activation was 2.63%.

**Q.** With `Cc1ccccc1C1=N/C(=C/c2cccnc2)C(=O)O1` as the compound, how does the activation read?
**A.** Its activation is 0.02%.

**Q.** Which activation does the source give for `O=C(Nc1ccc(F)cc1)c1cc2c(s1)CCCC2` here?
**A.** Its activation is 9.06% (active).

**Q.** For `Cn1sc(=O)c2cc(S(=O)(=O)NC3CC3)ccc21`, which activation is on record?
**A.** Its activation is -1.88%.

**Q.** Which activation does the source give for `FC(F)(F)c1cccc(-c2nc3ccccc3n2C(c2ccccc2)c2nc3ccccc3[nH]2)c1` (stereo not drawn) here?
**A.** Its activation is 3.9%.

**Q.** Which activation does the source give for `CC1(C)CC(=O)C=C(NCCCNC2CCCCC2)C1` here?
**A.** The activation was -0.17%.

**Q.** For `O=C(Nc1cc(=O)[nH]c2ncnn12)c1ccccc1Cl`, which activation is on record?
**A.** Its activation is 3.68%.

**Q.** For `O=C(Nc1cccc([N+](=O)[O-])c1)c1ccc2c(c1)OCO2`, which activation is on record?
**A.** Its activation is 3.25%.

**Q.** Which activation does the source give for `O=C(NCc1ccccn1)c1cnc2sccn2c1=O` here?
**A.** Its activation is 1.34%.

**Q.** With `COc1cccc(C(=O)Nc2nc3ccc(S(C)(=O)=O)cc3s2)c1` as the compound, how does the activation read?
**A.** Its activation is 2.8%.

**Q.** For `Cc1ccsc1-c1nc(CSCC(=O)NCCN2CCCC2)c(C)o1`, which activation is on record?
**A.** The activation was -0.08%.

**Q.** With `COc1ccc(C(CNC(=O)c2ccc(S(=O)(=O)Nc3ccccc3F)cc2)N(C)C)cc1` (stereo not drawn) as the compound, how does the activation read?
**A.** The activation was 0.35%.

**Q.** For `Cc1ccccc1C#CC1=CC(=O)CC(C)(C)C1`, which activation is on record?
**A.** The activation was 1%.

**Q.** With `O=C(CCCCCn1c(=S)[nH]c2ccsc2c1=O)NC1CCCCC1` as the compound, how does the activation read?
**A.** The activation was 1.02%.

**Q.** With `CCOC(=O)c1c(C)[nH]c(C2=NNC(=NC(C)COC)SC2)c1C` (stereo not drawn) as the compound, how does the activation read?
**A.** Its activation is 10.6% (active).

**Q.** With `Cc1cccc(CSc2ccc(-c3cccs3)nn2)c1` as the compound, how does the activation read?
**A.** The activation was 7.87% (active).

**Q.** For `COc1cc(/C=N/NC(=O)c2ccccc2)ccc1OS(=O)(=O)c1ccccc1`, which activation is on record?
**A.** Its activation is 3.32%.

**Q.** For `Cc1ccc(NC(=O)c2cc3ccccc3o2)cc1`, which activation is on record?
**A.** Its activation is 10.6% (active).

**Q.** Which activation does the source give for `CC(=O)c1cccc(-c2cnc3c(NC=O)cc(-c4ccc(N5CCN(C)CC5)cc4)cn23)c1` here?
**A.** Its activation is 16.5% (active).

**Q.** For `CCN(CC)C(=O)CSc1nnc(-c2cccc(OC)c2)o1`, which activation is on record?
**A.** Its activation is 8.07% (active).

**Q.** For `O=C(OCC(=O)c1cccs1)C1=COCCO1`, which activation is on record?
**A.** The activation was 8.33% (active).

**Q.** Which activation does the source give for `Cc1nc(N=C(N)N)nc2c(C)cccc12` here?
**A.** Its activation is 40.3% (active).

**Q.** For `Cc1ccnc(NC(=O)C2CCN(S(=O)(=O)c3c(C)c(C)cc(C)c3C)CC2)c1`, which activation is on record?
**A.** Its activation is -0.54%.

**Q.** For `C/C(CC(=O)NC(C)(C)C)=N\NC(=O)c1ccco1`, which activation is on record?
**A.** The activation was 5.29%.

**Q.** Which activation does the source give for `Cn1c2ccc(F)cc2c2nnc(NN)nc21` here?
**A.** Its activation is -1.11%.

**Q.** With `CCOC(=O)Nc1ccc(NC(=O)OCC)cc1` as the compound, how does the activation read?
**A.** Its activation is -0.46%.

**Q.** For `Cc1noc(C)c1S(=O)(=O)N(C)C[C@H]1Oc2c(NC(=O)Nc3ccc4c(c3)OCO4)cccc2C(=O)N([C@H](C)CO)C[C@@H]1C`, which activation is on record?
**A.** Its activation is -2.45%.

**Q.** With `CC(C)Cc1nnc(NC(=O)CCNC(=O)c2ccccc2Cl)s1` as the compound, how does the activation read?
**A.** The activation was -0.13%.

**Q.** With `COCC(C)n1c(SCc2ccc(C(=O)OC)o2)nc2ccccc2c1=O` (stereo not drawn) as the compound, how does the activation read?
**A.** The activation was 0.09%.

**Q.** Which activation does the source give for `Cc1noc(C)c1/C=N/Nc1ccc2ccccc2n1` here?
**A.** The activation was 4.24%.

**Q.** Which activation does the source give for `O=C(CSc1nc2ccccc2[nH]1)c1cccs1` here?
**A.** Its activation is 2.82%.

**Q.** Which activation does the source give for `O=C(c1cc(-c2ccccc2O)on1)N1CCCC1` here?
**A.** The activation was 1.4%.

**Q.** With `CN(C)CCNC(=O)c1ccc(Cl)c2cc3ccccc3nc12` as the compound, how does the activation read?
**A.** The activation was -13.7%.

**Q.** Which activation does the source give for `CN1CCN(CCCNC(=O)c2ccc(/C=C3\Oc4ccccc4N(Cc4ccc(Cl)cc4)C3=O)cc2)CC1` here?
**A.** Its activation is 3.44%.
